Measured values: ChEMBL document CHEMBL1811884, “Bioactive neo-clerodane diterpenoids from the whole plants of Ajuga ciliata Bunge” (J Nat Prod, 2011)
Calls of active or inactive are those of the source. The calls are words filed in the database; no cut-off is given here.

Key:
[1] = tested on: SH-SY5Y; assay: Neuroprotective activity against MPP+-induced neuronal cell death in human SH-SY5Y cells assessed as cell viability at 3 uM pretreated for 2 hrs before MPP+ administration measured after 4 hrs by MTT assay; format: functional
Outline: (§1)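 SH-SY5Y cells grown at 37 °C in DMEM with 10% heat-inactivated FBS and penicillin/streptomycin, detached with 1 mM EGTA in PBS for 15 min, seeded at 1 × 10^4 cells/well and incubated 24 h. Cells were pretreated 2 h with compound at 3, 10 or 30 μM, then exposed to MPP+ medium. MTT was added to 0.5 mg/mL final, incubated 4 h, and formazan read at 550 nm. Guanosine served as positive control. Triplicates, mean ± SEM, ANOVA with Student–Newman–Keuls test.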

[2] = tested on: SH-SY5Y; assay: Neuroprotective activity against MPP+-induced neuronal cell death in human SH-SY5Y cells assessed as cell viability at 10 uM pretreated for 2 hrs before MPP+ administration measured after 4 hrs by MTT assay; format: functional; outline: as §1
[3] = tested on: SH-SY5Y; assay: Neuroprotective activity against MPP+-induced neuronal cell death in human SH-SY5Y cells assessed as cell viability at 30 uM pretreated for 2 hrs before MPP+ administration measured after 4 hrs by MTT assay; format: functional; outline: as §1
[4] = tested on: SH-SY5Y; assay: Cytotoxicity in human SH-SY5Y cells at 3 to 30 uM by MTT assay; format: cell-based
Outline: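 SH-SY5Y human dopaminergic neuroblastoma cells grown at 37 °C, 5% CO2, in DMEM with 10% inactivated FBS and penicillin/streptomycin. Cells detached with 1 mM EGTA in PBS for 15 min, seeded at 1 × 10^4 cells/well, and incubated 24 h. Compounds given at 3, 10 and 30 μM. MTT added to 0.5 mg/mL final for 4 h at 37 °C; formazan read at 550 nm. Run in triplicate.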

Structure (SMILES) | Activity [1] | Activity [2] | Activity [3] | Activity [4]
CC(=O)OC[C@@]12[C@@H](OC(C)=O)C[C@@H](C)[C@](C)(C[C@H](O)C3=CC(=O)OC3)[C@H]1CCC[C@]21CO1 | inactive | inactive | inactive | 
C/C=C(\C)C(=O)O[C@@H](C[C@@]1(C)[C@H](C)C[C@H](OC(C)=O)[C@]2(COC(C)=O)[C@@H]1[C@H](OC(=O)[C@@H](C)CC)CC[C@]21CO1)C1=CC(=O)OC1 [AJUGAMARIN H1] | 67.3% | 70.4% | 87.5% | 
CC(=O)OC[C@]12[C@@H](OC(C)=O)C[C@@H](C)[C@]3(C)C[C@H](C4=CC(=O)OC4)O[C@H](CC[C@]1(O)CCl)[C@H]32 | inactive | inactive | inactive | 
Nc1nc2c(ncn2[C@@H]2O[C@H](CO)[C@@H](O)[C@H]2O)c(=O)[nH]1 [GUANOSINE] | 70% | 79.7% | 90.1% | 
C/C=C(\C)C(=O)O[C@@H](C[C@@]1(C)[C@H](C)C[C@H](OC(C)=O)[C@]2(COC(C)=O)[C@@H]1[C@H](OC(C)=O)CC[C@]21CO1)C1=CC(=O)OC1 [AJUGANIPPONIN A] | 65.4% | 69.2% | 76.6% | Non-toxic
C/C=C(\C)C(=O)OC[C@@]12[C@H](CCC[C@]1(O)COC(C)=O)[C@@](C)(CCC1=CC(=O)OC1)[C@H](C)C[C@@H]2O | inactive | inactive | inactive | 
CC(=O)OC[C@@]12[C@@H](OC(C)=O)C[C@@H](C)[C@](C)(C[C@H](O)C3=CC(=O)OC3)[C@H]1[C@H](OC(C)=O)CC[C@]21CO1 | inactive | inactive | inactive | 
C/C=C(\C)C(=O)O[C@@H](C[C@@]1(C)[C@H](C)C[C@H](OC(C)=O)[C@]2(COC(C)=O)[C@@H]1[C@H](OC(=O)/C(C)=C/C)CC[C@]2(O)CCl)C1=CC(=O)OC1 | inactive | inactive | inactive | 
C/C=C(\C)C(=O)O[C@@H]1CC[C@](O)(CCl)[C@]2(COC(C)=O)[C@@H](OC(C)=O)C[C@@H](C)[C@](C)(C[C@H](OC(C)=O)C3=CC(=O)OC3)[C@@H]12 [AJUGAMARIN A2 CHLOROHYDRIN] | 71% | 79.7% | 83.7% | 
C/C=C(\C)C(=O)O[C@@H]1CC[C@](O)(CCl)[C@]2(COC(C)=O)[C@@H](OC(C)=O)C[C@@H](C)[C@](C)(C[C@H](O)C3=CC(=O)OC3)[C@@H]12 [AJUGAMARIN A1 CHLOROHYDRIN] | 67.1% | 69.2% | 73.8% | 
C/C=C(\C)C(=O)OC[C@@]12[C@@H](OC(C)=O)C[C@@H](C)[C@](C)(CCC3=CC(=O)OC3)[C@H]1CCC[C@]2(O)CCl | inactive | inactive | inactive | 
CC[C@H](C)C(=O)O[C@@H]1CC[C@]2(CO2)[C@]2(COC(C)=O)[C@@H](OC(C)=O)C[C@@H](C)[C@](C)(C[C@H](O)C3=CC(=O)OC3)[C@@H]12 | inactive | inactive | inactive | 
C/C=C(\C)C(=O)O[C@@H](C[C@@]1(C)[C@H](C)C[C@H](OC(C)=O)[C@]2(COC(C)=O)[C@@H]1CCC[C@]21CO1)C1=CC(=O)OC1 | inactive | inactive | inactive | 
C/C=C(\C)C(=O)OC[C@@]1(O)CCC[C@@H]2[C@@](C)(CCC3=CC(=O)OC3)[C@H](C)C[C@H](O)[C@]21CO | inactive | inactive | inactive | 
C/C=C(\C)C(=O)OC[C@@]12[C@H](CCC[C@]1(O)CO)[C@@](C)(CCC1=CC(=O)OC1)[C@H](C)C[C@@H]2O | inactive | inactive | inactive | 
C/C=C(\C)C(=O)OC[C@@]12[C@@H](OC(C)=O)C[C@@H](C)[C@](C)(CCC3=CC(=O)OC3)[C@H]1CCC[C@]21CO1 | inactive | inactive | inactive | 
CC[C@H](C)C(=O)O[C@@H](C[C@@]1(C)[C@H](C)C[C@H](OC(C)=O)[C@]2(COC(C)=O)[C@@H]1[C@H](OC(=O)[C@@H](C)CC)CC[C@]2(O)CCl)C1=CC(=O)OC1 | inactive | inactive | inactive | 
C/C=C(\C)C(=O)O[C@@H]1CC[C@]2(CO2)[C@]2(COC(C)=O)[C@@H](OC(C)=O)C[C@@H](C)[C@](C)(C[C@H](OC(C)=O)C3=CC(=O)OC3)[C@@H]12 | inactive | inactive | inactive | 
CC(=O)OC[C@@]12[C@@H](OC(C)=O)C[C@@H](C)[C@](C)(C[C@H](OC(C)=O)C3=CC(=O)OC3)[C@H]1[C@H](OC(C)=O)CC[C@]21CO1 | inactive | inactive | inactive | 
CC(=O)OC[C@]12[C@@H](OC(C)=O)C[C@@H](C)[C@]3(C)C[C@H](C4=CC(=O)OC4)O[C@H](CC[C@]14CO4)[C@H]32 [AJUGACILIATIN H] | 65.2% | 74.2% | 78.2% | 
CC(=O)OC[C@]12[C@@H](OC(C)=O)C[C@@H](C)[C@]3(C)C[C@H](C4=CC(=O)OC4)O[C@H](CC[C@]1(O)CO)[C@H]32 [AJUGACILIATIN G] | 69.1% | 73.6% | 81.5% | 
C/C=C(\C)C(=O)[C@@H]1CC[C@]2(CO2)[C@]2(COC(C)=O)[C@@H](OC(C)=O)C[C@@H](C)[C@](C)(C[C@H](OC(=O)[C@@H](C)CC)C3=CC(=O)OC3)[C@@H]12 | inactive | inactive | inactive | 
C/C=C(\C)C(=O)O[C@@H]1CC[C@](O)(CCl)[C@]2(COC(C)=O)[C@@H](OC(C)=O)C[C@@H](C)[C@](C)(C[C@H](OC(=O)[C@@H](C)CC)C3=CC(=O)OC3)[C@@H]12 | inactive | inactive | inactive | 
CC[C@H](C)C(=O)O[C@@H]1CC[C@](O)(CCl)[C@]2(COC(C)=O)[C@@H](OC(C)=O)C[C@@H](C)[C@](C)(C[C@H](OC(C)=O)C3=CC(=O)OC3)[C@@H]12 | inactive | inactive | inactive | 
CC[C@H](C)C(=O)O[C@@H](C[C@@]1(C)[C@H](C)C[C@H](OC(C)=O)[C@]2(COC(C)=O)[C@@H]1[C@H](OC(=O)[C@@H](C)CC)CC[C@]21CO1)C1=CC(=O)OC1 [AJUGATAKASIN B] | 70.2% | 76.5% | 84.3% | 
C/C=C(\C)C(=O)O[C@@H](C[C@@]1(C)[C@H](C)C[C@H](OC(C)=O)[C@]2(COC(C)=O)[C@@H]1[C@H](OC(=O)/C(C)=C/C)CC[C@]21CO1)C1=CC(=O)OC1 [AJUGATAKASIN A] | 66.3% | 71.5% | 78.2% | 
CC[C@H](C)C(=O)O[C@@H](C[C@@]1(C)[C@H](C)C[C@H](OC(C)=O)[C@]2(COC(C)=O)[C@@H]1[C@H](OC(C)=O)CC[C@]2(O)CCl)C1=CC(=O)OC1 [AJUGACILIATIN B] | 67.4% | 80.4% | 88.2% | 
C/C=C(\C)C(=O)O[C@@H]1CC[C@]2(CO2)[C@]2(COC(C)=O)[C@@H](OC(C)=O)C[C@@H](C)[C@](C)(C[C@H](O)C3=CC(=O)OC3)[C@@H]12 [AJUGAMARIN A1] | 65.3% | 73.4% | 81.9% | 
